In brackets after ≈: the same amount, converted by molar mass. Activity calls are given as the source filed them. The calls are words filed in the database; no cut-off is given here.
Experiments:
Staphylococcus aureus [1] = experiment: Antimicrobial activity against Staphylococcus aureus NCIM 2079/ATCC 6538P at 12.5 ug/mL after 24 hrs by disc diffusion method; type: functional; details: for zone of inhibition at 12.5 µg/mL: read-out: DIZ
Outline: (§1)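 NCIM cultures were used. Test solutions in DMSO, diluted from a 1 mg mL-1 stock to 12.5, 25 or 50 µg mL-1, were loaded onto sterile 5 mm filter-paper discs and dried. Nutrient agar was spread with 100 µL of 24 h bacterial suspension (10^8 cells mL-1). Incubation was 37 ± 1 °C for 24 h, and inhibition-zone diameter was read. DMSO served as control, with tetracyclin and streptomycin (50 µg mL-1) discs as standards. Triplicate, averaged.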

Staphylococcus aureus [2] = experiment: Antimicrobial activity against Staphylococcus aureus NCIM 2079/ATCC 6538P at 1000 ug/mL after 24 hrs by disc diffusion method; type: functional, organism-based
Staphylococcus aureus [3] = experiment: Antimicrobial activity against methicillin-resistant Staphylococcus aureus at 25 ug/mL after 24 hrs by disc diffusion method; type: functional, organism-based
[4] = tested on: Mycobacterium tuberculosis; experiment: Antimycobacterial activity against multidrug-susceptible Mycobacterium tuberculosis H37Rv ATCC 27294 after 4 weeks; type: functional; details: H37Rv ATCC 27294, 672 h
Outline: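 Lowenstein-Jensen proportion method. Drug at 6.25, 12.5, 25, 50 and 100 µg mL-1 in LJ medium slants, set overnight. Inoculated with 4 mg mL-1 suspension by 3 mm loop, 37 °C, 4 weeks. MIC is the lowest concentration fully inhibiting growth, by CFU versus medium, inoculated and DMSO controls. Three independent determinations.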

Bacillus subtilis [5] = experiment: Antimicrobial activity against Bacillus subtilis NCIM 2063/ATCC 6633 at 25 ug/mL after 24 hrs by disc diffusion method; type: functional; details: NCIM 2063/ATCC 6633, 24 h, read-out: DIZ; outline: as §1
Escherichia coli [6] = experiment: Antimicrobial activity against Escherichia coli NCIM 2068/ATCC 11105 at 12.5 ug/mL after 24 hrs by disc diffusion method; type: functional; details: NCIM 2068/ATCC 11105, 24 h, read-out: DIZ; outline: as §1
Proteus vulgaris [7] = experiment: Antimicrobial activity against Proteus vulgaris NCIM 2027/ATCC 13315 at 25 ug/mL after 24 hrs by disc diffusion method; type: functional; details: NCIM 2027/ATCC 13315, 24 h, read-out: DIZ; outline: as §1
Bacillus subtilis [8] = experiment: Antimicrobial activity against Bacillus subtilis NCIM 2063/ATCC 6633 at 12.5 ug/mL after 24 hrs by disc diffusion method; type: functional; details: for zone of inhibition at 12.5 µg/mL: NCIM 2063/ATCC 6633, 24 h, read-out: DIZ; outline: as §1
Staphylococcus aureus [9] = experiment: Antimicrobial activity against methicillin-resistant Staphylococcus aureus at 50 ug/mL after 24 hrs by disc diffusion method; type: functional, organism-based
Escherichia coli [10] = experiment: Antimicrobial activity against Escherichia coli NCIM 2068/ATCC 11105 at 1000 ug/mL after 24 hrs by disc diffusion method; type: functional, organism-based
Bacillus subtilis [11] = experiment: Antimicrobial activity against Bacillus subtilis NCIM 2063/ATCC 6633 at 50 ug/mL after 24 hrs by disc diffusion method; type: functional; details: NCIM 2063/ATCC 6633, 24 h, read-out: DIZ; outline: as §1
Escherichia coli [12] = experiment: Antimicrobial activity against Escherichia coli NCIM 2068/ATCC 11105 at 25 ug/mL after 24 hrs by disc diffusion method; type: functional; details: NCIM 2068/ATCC 11105, 24 h, read-out: DIZ; outline: as §1
Staphylococcus aureus [13] = experiment: Antimicrobial activity against Staphylococcus aureus NCIM 2079/ATCC 6538P at 50 ug/mL after 24 hrs by disc diffusion method; type: functional; details: read-out: DIZ; outline: as §1
Staphylococcus aureus [14] = experiment: Antimicrobial activity against methicillin-resistant Staphylococcus aureus at 1000 ug/mL after 24 hrs by disc diffusion method; type: functional; details: for zone of inhibition at 1000 µg/mL: read-out: DIZ
Outline: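 Disc diffusion on nutrient agar. Compound at 1 mg mL-1 (1000 µg mL-1) in DMSO was loaded onto 5 mm sterile filter-paper discs and dried. Plates were spread with 100 µL of a 24 h culture at 10^8 cells mL-1. Incubated at 37 ± 1 °C for 24 h; inhibition zone diameters recorded. DMSO control disc. Triplicate, averaged.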

Escherichia coli [15] = experiment: Antimicrobial activity against Escherichia coli NCIM 2068/ATCC 11105 at 50 ug/mL after 24 hrs by disc diffusion method; type: functional; details: NCIM 2068/ATCC 11105, 24 h, read-out: DIZ; outline: as §1
Bacillus subtilis [16] = experiment: Antimicrobial activity against Bacillus subtilis NCIM 2063/ATCC 6633 at 1000 ug/mL after 24 hrs by disc diffusion method; type: functional, organism-based
Proteus vulgaris [17] = experiment: Antimicrobial activity against Proteus vulgaris NCIM 2027/ATCC 13315 at 50 ug/mL after 24 hrs by disc diffusion method; type: functional; details: NCIM 2027/ATCC 13315, 24 h, read-out: DIZ; outline: as §1
Staphylococcus aureus [18] = experiment: Antimicrobial activity against methicillin-resistant Staphylococcus aureus at 12.5 ug/mL after 24 hrs by disc diffusion method; type: functional, organism-based
Proteus vulgaris [19] = experiment: Antimicrobial activity against Proteus vulgaris NCIM 2027/ATCC 13315 at 1000 ug/mL after 24 hrs by disc diffusion method; type: functional, organism-based
Proteus vulgaris [20] = experiment: Antimicrobial activity against Proteus vulgaris NCIM 2027/ATCC 13315 at 12.5 ug/mL after 24 hrs by disc diffusion method; type: functional; details: NCIM 2027/ATCC 13315, 24 h, read-out: DIZ; outline: as §1
Staphylococcus aureus [21] = experiment: Antimicrobial activity against Staphylococcus aureus NCIM 2079/ATCC 6538P at 25 ug/mL after 24 hrs by disc diffusion method; type: functional; details: read-out: DIZ; outline: as §1

Compound | zone of inhibition at 12.5 µg/mL (Staphylococcus aureus [1]) | diameter of the inhibition zone (DIZ) (Staphylococcus aureus [2]) | diameter of the inhibition zone (DIZ) (Staphylococcus aureus [3]) | MIC [4] | zone of inhibition at 25 µg/mL (Bacillus subtilis [5]) | zone of inhibition at 12.5 µg/mL (Escherichia coli [6]) | zone of inhibition at 25 µg/mL (Proteus vulgaris [7]) | diameter of the inhibition zone (DIZ) (Staphylococcus aureus [9]) | diameter of the inhibition zone (DIZ) (Escherichia coli [10]) | zone of inhibition at 50 µg/mL (Bacillus subtilis [11]) | zone of inhibition at 25 µg/mL (Escherichia coli [12]) | zone of inhibition at 50 µg/mL (Staphylococcus aureus [13]) | zone of inhibition at 50 µg/mL (Escherichia coli [15]) | diameter of the inhibition zone (DIZ) (Bacillus subtilis [16]) | zone of inhibition at 50 µg/mL (Proteus vulgaris [17]) | diameter of the inhibition zone (DIZ) (Staphylococcus aureus [18]) | diameter of the inhibition zone (DIZ) (Proteus vulgaris [19]) | zone of inhibition at 12.5 µg/mL (Proteus vulgaris [20]) | zone of inhibition at 25 µg/mL (Staphylococcus aureus [21]) | zone of inhibition at 1000 µg/mL (Staphylococcus aureus [14]) | also measured
CCc1ccc(C2C(C(=O)Nc3ccccc3)=C(C)NC(C)=C2C(=O)Nc2ccccc2)cc1 | 8 mm | inactive | inactive | > 25 µg/mL | 13 mm | 10 mm | 14 mm | inactive | inactive | 21 mm | 13 mm | 16 mm | 15 mm | inactive | 16 mm | inactive | inactive | 9 mm | 11 mm | – | zone of inhibition at 12.5 µg/mL (Bacillus subtilis [8]): 11 mm; diameter of the inhibition zone (DIZ) (Staphylococcus aureus [14]): inactive
CN[C@@H]1[C@H](O[C@H]2[C@H](O[C@H]3[C@H](O)[C@@H](O)[C@H](N=C(N)N)[C@@H](O)[C@@H]3N=C(N)N)O[C@@H](C)[C@]2(O)C=O)O[C@@H](CO)[C@H](O)[C@H]1O [STREPTOMYCIN] | – | inactive | – | – | – | – | – | inactive | inactive | 22 mm | – | 21 mm | 23 mm | inactive | 26 mm | – | inactive | – | – | 18 mm | –
CC1=C(C(=O)Nc2ccc(C)cc2)C(c2ccc[nH]2)C(C(=O)Nc2ccc(C)cc2)=C(C)N1 | 9 mm | inactive | inactive | 12.5 µg/mL (≈ 28.4 µM) | 11 mm | 14 mm | 14 mm | inactive | inactive | 13 mm | 19 mm | 12 mm | 22 mm | inactive | 18 mm | inactive | inactive | 10 mm | 11 mm | 10 mm | zone of inhibition at 12.5 µg/mL (Bacillus subtilis [8]): 7 mm
CN(C)[C@@H]1C(O)=C(C(N)=O)C(=O)[C@@]2(O)C(O)=C3C(=O)c4c(O)cccc4[C@@](C)(O)[C@H]3C[C@@H]12 [TETRACYCLINE] | – | inactive | – | – | – | – | – | inactive | inactive | 20 mm | – | 22 mm | 25 mm | inactive | 21 mm | – | inactive | – | – | 15 mm | –
CC1=C(C(=O)Nc2ccc(C)cc2)C(c2ccccn2)C(C(=O)Nc2ccc(C)cc2)=C(C)N1 | 8 mm | inactive | inactive | > 25 µg/mL | 10 mm | 8 mm | 12 mm | inactive | inactive | 12 mm | 10 mm | 12 mm | 14 mm | inactive | 16 mm | inactive | inactive | 9 mm | 10 mm | – | zone of inhibition at 12.5 µg/mL (Bacillus subtilis [8]): 9 mm; diameter of the inhibition zone (DIZ) (Staphylococcus aureus [14]): inactive
NC(=O)c1cnccn1 [PYRAZINAMIDE] | – | – | – | 32 µg/mL (≈ 260 µM) | – | – | – | – | – | – | – | – | – | – | – | – | – | – | – | – | –
CC1=C(C(=O)Nc2ccccc2C)C(c2ccccn2)C(C(=O)Nc2ccccc2C)=C(C)N1 | – | inactive | inactive | 25 µg/mL (≈ 55.2 µM) | 8 mm | 14 mm | 12 mm | inactive | inactive | 10 mm | 17 mm | 15 mm | 19 mm | inactive | 16 mm | inactive | inactive | 10 mm | 12 mm | 8 mm | diameter of the inhibition zone (DIZ) (Staphylococcus aureus [1]): inactive; diameter of the inhibition zone (DIZ) (Bacillus subtilis [8]): inactive
CC1=C(C(=O)Nc2ccccc2)C(c2ccco2)C(C(=O)Nc2ccccc2)=C(C)N1 | 8 mm | inactive | inactive | > 25 µg/mL | 14 mm | 12 mm | 13 mm | inactive | inactive | 16 mm | 15 mm | 14 mm | 18 mm | inactive | 17 mm | inactive | inactive | 8 mm | 12 mm | 10 mm | zone of inhibition at 12.5 µg/mL (Bacillus subtilis [8]): 10 mm

From ChEMBL document CHEMBL1770122, “Synthesis, antibacterial and antimycobacterial activities of some new 4-aryl/heteroaryl-2,6-dimethyl-3,5-bis-N-(aryl)-carbamoyl-1,4-dihydropyridines” (2011)
